# Values joined by “and” are separate entries in the source; they are usually repeats but may differ in a detail not shown here. Identical values can stand only once.
# Test system: HEK-293T
# Assay: Multiplex assay against HEK293T;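 for Population Tubulin-Different-Phenotype (%): share of the cells with healthy nuclei that show this phenotype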
# Format: toxicity, cell-based
# Conditions: human, 10 µM, compound concentration 10 uM
# Procedure, shortened: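 Live cells were stained at seeding with Hoechst33342, BioTracker Green Microtubule Cytoskeleton Dye, MitoTracker Red and Annexin V Alexa Fluor 680, then imaged on a CQ1 microscope at 37°C and 5% CO2 after compound addition. CellPathfinder machine-learning gating split cells into Hoechst high-intensity objects or normal cells. Normal cells were split into healthy, pyknosed or fragmented nuclei, and pyknosed cells into mitotic or apoptotic. Tubulin, mitochondrial-mass and membrane-permeability phenotypes are per cents of healthy-nucleus cells.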
smiles,measurement,setting,value
CNCc1ccccc1-c1csc([C@H](C)Nc2nc(C)nc3cc(OC)c(OC)cc23)c1 [BAY-294],Population Apoptotic (%),"12 h, replicate 1",83% and 29% and 42%
same,Population Fragmented Nuclei (%),"12 h, replicate 1",16% and 15% and 12%
same,Population Hoechst High Intensity Objects (%),"12 h, replicate 1",19% and 16% and 22%
same,Population Normal (%),"12 h, replicate 1",80% and 83% and 77%
same,Population Pyknosed Nuclei (%),"12 h, replicate 1",82% and 39% and 67%
same,Population Tubulin-Different-Phenotype (%),"12 h, replicate 1",50% and 90% and 54%
same,Total Cell Count,"12 h, replicate 1",623 and 618
same,Population Mitochondria Different-Phenotype (%),"12 h, replicate 2",86% and 88% and 34%
same,Population Normal (%),"12 h, replicate 2",88% and 95% and 96%
same,Population Tubulin-Different-Phenotype (%),"12 h, replicate 2",71% and 72% and 98%
same,Total Cell Count,"12 h, replicate 2",864 and 1201
same,Population Apoptotic (%),"24 h, replicate 1",71% and 57% and 28%
same,Population Fragmented Nuclei (%),"24 h, replicate 1",22% and 24% and 13%
same,Population Hoechst High Intensity Objects (%),"24 h, replicate 1",14% and 18% and 13%
same,Population Mitotic Cells (%),"24 h, replicate 1",28% and 42% and 72%
same,Population Normal (%),"24 h, replicate 1",85% and 81% and 86%
same,Population Pyknosed Nuclei (%),"24 h, replicate 1",77% and 61% and 26%
same,Total Cell Count,"24 h, replicate 1",631 and 647
same,Population Fragmented Nuclei (%),"24 h, replicate 2",8% and 5% and 12%
same,Population Membrane Permeable-Phenotype (%),"24 h, replicate 2",11% and 30%
same,Population Normal (%),"24 h, replicate 2",87% and 92% and 96%
same,Population Tubulin-Different-Phenotype (%),"24 h, replicate 2",49% and 76% and 94%
same,Total Cell Count,"24 h, replicate 2",903 and 1682
same,Population Apoptotic (%),"48 h, replicate 1",79%
same,Population Fragmented Nuclei (%),"48 h, replicate 1",31%
same,Population Healthy Nuclei (%),"48 h, replicate 1",0%
same,Population Hoechst High Intensity Objects (%),"48 h, replicate 1",18%
same,Population Membrane Permeable-Phenotype (%),"48 h, replicate 1",0%
same,Population Mitochondria Different-Phenotype (%),"48 h, replicate 1",100%
same,Population Mitotic Cells (%),"48 h, replicate 1",20%
same,Population Normal (%),"48 h, replicate 1",81%
same,Population Pyknosed Nuclei (%),"48 h, replicate 1",68%
same,Population Tubulin-Different-Phenotype (%),"48 h, replicate 1",100%
same,Population Apoptotic (%),"48 h, replicate 2",96%
same,Population Fragmented Nuclei (%),"48 h, replicate 2",17%
same,Population Healthy Nuclei (%),"48 h, replicate 2",33%
same,Population Hoechst High Intensity Objects (%),"48 h, replicate 2",6%
same,Population Membrane Permeable-Phenotype (%),"48 h, replicate 2",6%
same,Population Mitochondria Different-Phenotype (%),"48 h, replicate 2",87%
same,Population Mitotic Cells (%),"48 h, replicate 2",3%
same,Population Normal (%),"48 h, replicate 2",93%
same,Population Pyknosed Nuclei (%),"48 h, replicate 2",49%
same,Population Tubulin-Different-Phenotype (%),"48 h, replicate 2",96%
CN(C)c1ncnc(-c2ccc3nc(Nc4cc(CN5CCN(C(=O)CC(F)(F)F)CC5)ccn4)[nH]c3c2)c1Cl [BAY-440],Population Apoptotic (%),"12 h, replicate 1",24% and 18%
same,Population Fragmented Nuclei (%),"12 h, replicate 1",30% and 12%
same,Population Hoechst High Intensity Objects (%),"12 h, replicate 1",21% and 12%
same,Population Mitochondria Different-Phenotype (%),"12 h, replicate 1",16% and 8%
same,Population Mitotic Cells (%),"12 h, replicate 1",75% and 81%
same,Population Normal (%),"12 h, replicate 1",78% and 87%
same,Population Pyknosed Nuclei (%),"12 h, replicate 1",49% and 24%
same,Total Cell Count,"12 h, replicate 1",575 and 589
same,Population Apoptotic (%),"12 h, replicate 2",16% and 6%
same,Population Fragmented Nuclei (%),"12 h, replicate 2",2% and 5%
same,Population Healthy Nuclei (%),"12 h, replicate 2",79% and 89%
same,Population Hoechst High Intensity Objects (%),"12 h, replicate 2",3% and 1%
same,Population Membrane Permeable-Phenotype (%),"12 h, replicate 2",12% and 6%
same,Population Mitotic Cells (%),"12 h, replicate 2",83% and 93%
same,Population Normal (%),"12 h, replicate 2",96% and 98%
same,Total Cell Count,"12 h, replicate 2",1131 and 1517
same,Population Fragmented Nuclei (%),"24 h, replicate 1",29% and 10%
same,Population Membrane Permeable-Phenotype (%),"24 h, replicate 1",10% and 16%
same,Population Mitotic Cells (%),"24 h, replicate 1",66% and 89%
same,Population Normal (%),"24 h, replicate 1",78% and 94%
same,Population Tubulin-Different-Phenotype (%),"24 h, replicate 1",65% and 25%
same,Total Cell Count,"24 h, replicate 1",555 and 720
same,Population Apoptotic (%),"24 h, replicate 2",16%
same,Population Healthy Nuclei (%),"24 h, replicate 2",76% and 79%
same,Population Hoechst High Intensity Objects (%),"24 h, replicate 2",4% and 2%
same,Population Membrane Permeable-Phenotype (%),"24 h, replicate 2",8% and 13%
same,Population Mitotic Cells (%),"24 h, replicate 2",83%
same,Population Normal (%),"24 h, replicate 2",95% and 97%
same,Total Cell Count,"24 h, replicate 2",1110 and 2572
